Key:
P388 [1] = experiment: The compound was tested for the cytotoxic activity against murine leukemia cells (P388); format: functional, cell-based; settings: Mus musculus
Outline: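 The murine leukemia P388 cell line was used. Cytotoxicity was read out by a colorimetric tetrazolium–formazan assay.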

Protein kinase C (PKC) = experiment: Inhibitory effect on protein kinase C using histone II-As as substrate; format: protein assay
DNA topoisomerase 1 = biological target: T1, DNA topoisomerase 1 (Homo sapiens, UniProt P11387); experiment: Inhibitory effect on topoisomerase-1 mediated DNA cleavage using supercoiled pBR322 plasmid DNA; format: functional
T1 sequence (P11387 whole entry): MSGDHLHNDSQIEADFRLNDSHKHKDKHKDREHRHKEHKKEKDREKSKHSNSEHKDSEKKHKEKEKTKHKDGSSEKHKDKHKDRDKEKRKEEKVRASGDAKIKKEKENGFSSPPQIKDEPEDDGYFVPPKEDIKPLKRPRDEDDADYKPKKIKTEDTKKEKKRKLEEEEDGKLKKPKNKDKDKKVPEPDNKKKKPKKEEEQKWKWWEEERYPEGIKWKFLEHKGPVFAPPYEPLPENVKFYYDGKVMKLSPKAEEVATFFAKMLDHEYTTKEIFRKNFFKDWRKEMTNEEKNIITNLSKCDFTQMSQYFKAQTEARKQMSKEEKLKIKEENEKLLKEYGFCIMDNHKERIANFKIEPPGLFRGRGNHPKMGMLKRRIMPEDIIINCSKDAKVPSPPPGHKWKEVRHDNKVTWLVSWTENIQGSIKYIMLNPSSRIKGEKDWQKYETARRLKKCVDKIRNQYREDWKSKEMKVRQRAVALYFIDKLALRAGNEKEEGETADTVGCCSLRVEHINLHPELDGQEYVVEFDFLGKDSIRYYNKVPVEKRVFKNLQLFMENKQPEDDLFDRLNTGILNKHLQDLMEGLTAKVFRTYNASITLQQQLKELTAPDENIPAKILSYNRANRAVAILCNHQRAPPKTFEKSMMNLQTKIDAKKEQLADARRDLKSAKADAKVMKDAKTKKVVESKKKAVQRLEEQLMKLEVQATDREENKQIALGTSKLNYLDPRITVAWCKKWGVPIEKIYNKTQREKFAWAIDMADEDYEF

MKN-45 [2] = experiment: Tested for cytotoxic activity against human stomach cancer cells (MKN-45); format: functional, cell-based
Outline: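 The human stomach cancer MKN-45 cell line was used. Cytotoxicity was read out by a colorimetric tetrazolium–formazan assay and by sulforhodamine B dye staining.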

P388 [3] = experiment: Compound was tested for the effect on the formation of protein-DNA complex in P388 cells investigated by the K+/SDS method; format: functional, Mus musculus
Outline: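 Formation of topoisomerase–DNA (protein–DNA) complexes was measured in murine leukemia P388 cells by K+/SDS precipitation. Activity was reported as EC200.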

DNA topoisomerase II = DNA topoisomerase II (Homo sapiens, UniProt P11388+Q02880); experiment: Tested for inhibitory effect on topoisomerase-2 mediated DNA cleavage using super coiled pBR322 plasmid DNA; format: functional
Mus sp. = species: Mus sp.; experiment: Tested for toxicity in mice; format: organism-based; settings: in vivo
Outline: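 Nude mice bearing subcutaneous MKN-45 human stomach cancer flank xenografts; dosing intravenous five times/week for 2 weeks, starting once tumors reached 0.2 cm³ or larger. Toxicity expressed as LD₁₀, the approximate dose lethal to 10% of animals on this schedule.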

MKN-45 [4] = experiment: Ratio of compound toxicity to that of anticancer activity against human stomach cancer cells MKN-45 in mice; format: functional
Outline: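 MKN-45 human stomach cancer cells were implanted subcutaneously in a side flank of nude mice. Dosing began once tumors reached 0.2 cm³ or larger and was given intravenously five times per week for 2 weeks. GID75 is the approximate dose giving 75% tumor growth inhibition. LD10 is the approximate 10% lethal dose on the same schedule. Safety margin is LD10/GID75.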

MKN-45 [5] = experiment: Inhibitory activity against human stomach cancer cells MKN-45 in nude mice after intravenous dose

| SMILES | IC50 (P388 [1]) [µM] | IC50 (Protein kinase C (PKC)) [µM] | EC50 (DNA topoisomerase 1) [µM] | IC50 (MKN-45 [2]) [µM] | EC200 (P388 [3]) [nM] | EC50 (DNA topoisomerase II) [µM] | LD10 (Mus sp.) [mg m**-2] | Saftey margin (MKN-45 [4]) | GID75 (MKN-45 [5]) [mg m**-2] |
| --- | --- | --- | --- | --- | --- | --- | --- | --- | --- |
| O=C1c2c(c3c4ccc(O)cc4n([C@H]4O[C@H](CO)[C@@H](O)[C@@H](O)[C@H]4O)c3c3[nH]c4cc(O)ccc4c23)C(=O)N1NC(CO)CO | 0.018 | 72 | 0.026 | 0.02 | 1600 |  |  |  |  |
| O=C1c2c(c3c4ccc(O)cc4n([C@H]4O[C@H](CO)[C@@H](O)[C@H](O)[C@@H]4O)c3c3[nH]c4cc(O)ccc4c23)C(=O)N1NC(CO)CO | 0.015 | 50 | 0.08 | 0.023 | 930 | > 50 |  |  |  |
| O=C1c2c(c3c4ccc(O)cc4n([C@@H]4O[C@H](CO)[C@H](O)[C@H](O)[C@H]4O)c3c3[nH]c4cc(O)ccc4c23)C(=O)N1NC(CO)CO | 0.0071 | > 200 | 0.14 | 0.0093 | >10000 |  |  |  |  |
| O=C1c2c(c3c4ccc(O)cc4n([C@@H]4O[C@H](C(O)CO)[C@@H](O)[C@H]4O)c3c3[nH]c4cc(O)ccc4c23)C(=O)N1NC(CO)CO (stereo partly specified) | 0.017 | > 200 | 0.042 | 0.07 | 2000 | > 50 | 370 | 1.4 | 260 |
| O=C1c2c(c3c4ccc(O)cc4n([C@@H]4O[C@H](CO)[C@@H](O)[C@@H](O)[C@H]4O)c3c3[nH]c4cc(O)ccc4c23)C(=O)N1NC(CO)CO | 0.013 | 17 | 0.026 | 0.033 | 160 | > 50 | 990 | 2.3 | 440 |
| O=C1c2c(c3c4ccc(O)cc4n([C@@H]4OC[C@@H](O)[C@H](O)[C@H]4O)c3c3[nH]c4cc(O)ccc4c23)C(=O)N1NC(CO)CO | 0.0038 | > 200 | 0.1 | 0.05 | 300 | > 50 |  |  |  |
| O=C1c2c(c3c4ccc(O)cc4n([C@H]4C[C@@H](O)[C@H](O)[C@@H](CO)O4)c3c3[nH]c4cc(O)ccc4c23)C(=O)N1NC(CO)CO | 0.0056 | 130 | 0.24 | 0.042 | 3000 | > 50 |  |  |  |
| O=C1c2c(c3c4ccc(O)cc4n([C@@H]4O[C@H](CO)[C@@H](O)[C@H](O)[C@@H]4O)c3c3[nH]c4cc(O)ccc4c23)C(=O)N1NC(CO)CO | 0.036 | 20 | 0.23 | 0.063 | >10000 | > 50 |  |  |  |
| O=C1c2c(c3c4ccc(O)cc4n([C@H]4O[C@H](CO)[C@@H](O)[C@@H]4O)c3c3[nH]c4cc(O)ccc4c23)C(=O)N1NC(CO)CO | 0.0085 | > 200 | 0.1 | 0.043 | 2600 | > 50 |  |  |  |
| O=C1c2c(c3c4ccc(O)cc4n([C@H]4O[C@H](CO)[C@@H](O)[C@H](O)[C@H]4O)c3c3[nH]c4cc(O)ccc4c23)C(=O)N1NC(CO)CO | 0.019 | 23 | 0.3 | 0.0085 | 450 | > 50 | 170 | 1.5 | 110 |
| O=C1c2c(c3c4ccc(O)cc4n([C@@H]4O[C@H](CO)[C@@H](O)[C@H](O)[C@H]4O)c3c3[nH]c4cc(O)ccc4c23)C(=O)N1NC(CO)CO [EDOTECARIN] | 0.0015 | 200 | 0.051 | 0.0048 | 100 | > 50 | > 1600 | >36 | 45 |

From ChEMBL document CHEMBL1133404, “Synthesis and biological activities of NB-506 analogues modified at the glucose group” (Bioorg Med Chem Lett, 2000)
